According to ChEMBL document CHEMBL1145359, “Synthesis and anticonvulsant activity of 4-(2-(2,6-dimethylphenylamino)-2-oxoethylamino)-N-(substituted)butanamides: a pharmacophoric hybrid approach” (Bioorg Med Chem Lett, 2007):
Activity calls are given as the source filed them.

What was measured:
Mus musculus [1] = assay: Anticonvulsant activity against subcutaneous pentylenetetrazole-induced seizure in mouse at 100 mg/kg, ip after 0.5 hrs; type: functional, organism-based; design: dose 100 mg/kg
How it was run: (§1)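 Mice dosed intraperitoneally at 30, 100 and 300 mg/kg, with a vehicle-treated control, then challenged with subcutaneous pentylenetetrazole to detect elevation of seizure threshold. Read 0.5 h after dosing.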

Mus musculus [2] = assay: Acute neurotoxicity in mouse at 300 mg/kg, ip after 0.5 hrs by rotarod test; type: toxicity, organism-based; design: dose 300 mg/kg, route intraperitoneal; settings: in vivo
How it was run: (§2)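 Mice dosed intraperitoneally at 30, 100 and 300 mg/kg; motor impairment scored at 0.5 h and 4 h after dosing. The value recorded is the minimum dose at which the effect appeared in half or more of the mice. A dash means no effect at the top dose of 300 mg/kg. A vehicle-treated control group was included.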

Mus musculus [3] = assay: Anticonvulsant activity against maximal-electroshock-induced seizure in mouse at 300 mg/kg, ip after 0.5 hrs; type: functional, organism-based; design: dose 300 mg/kg
How it was run: (§3)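 Mice received the compound intraperitoneally at 30, 100 or 300 mg/kg and were challenged with maximal electroshock 0.5 h later, scoring prevention of seizure spread. The value recorded is the minimum dose protecting half or more of the mice. A dash means no activity up to 300 mg/kg. A vehicle-treated control group was included.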

Mus musculus [4] = assay: Acute neurotoxicity in mouse at 300 mg/kg, ip after 4 hrs by rotarod test; type: toxicity, organism-based; design: dose 300 mg/kg, route intraperitoneal; settings: in vivo; how it was run: as §2
Mus musculus [5] = assay: Anticonvulsant activity against subcutaneous picrotoxin-induced seizure in mouse at 300 mg/kg, ip after 4 hrs; type: functional, organism-based; design: dose 300 mg/kg
How it was run: (§4)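 Mice given intraperitoneal doses of 30, 100 and 300 mg/kg, with a vehicle-only control, then challenged with subcutaneous picrotoxin. Protection assessed at 0.5 h and 4 h after dosing. Recorded value is the lowest dose protecting half or more of the animals; a dash means no activity at 300 mg/kg.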

Mus musculus [6] = assay: Anticonvulsant activity against subcutaneous picrotoxin-induced seizure in mouse at 100 mg/kg, ip after 0.5 hrs; type: functional, organism-based; design: dose 100 mg/kg; how it was run: as §4
Mus musculus [7] = assay: Anticonvulsant activity against subcutaneous picrotoxin-induced seizure in mouse at 100 mg/kg, ip after 4 hrs; type: functional, organism-based; design: dose 100 mg/kg; how it was run: as §4
Mus musculus [8] = assay: Anticonvulsant activity against maximal-electroshock-induced seizure in mouse at 100 mg/kg, ip after 0.5 hrs; type: functional, organism-based; design: dose 100 mg/kg; how it was run: as §3
Mus musculus [9] = assay: Anticonvulsant activity against subcutaneous pentylenetetrazole-induced seizure in mouse at 300 mg/kg, ip after 0.5 hrs; type: functional, organism-based; design: dose 300 mg/kg
How it was run: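 Intraperitoneal dosing in mice at 30, 100 or 300 mg/kg, followed 0.5 h later by a subcutaneous pentylenetetrazole challenge, scoring protection against seizures (a seizure-threshold test). The value recorded is the minimum dose active in half or more of the mice. A dash means no activity at 300 mg/kg. A vehicle-treated control group was included.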

Mus musculus [10] = assay: Anticonvulsant activity against subcutaneous picrotoxin-induced seizure in mouse at 30 mg/kg, ip after 4 hrs; type: functional, organism-based; design: dose 30 mg/kg; how it was run: as §4
Mus musculus [11] = assay: Anticonvulsant activity against subcutaneous picrotoxin-induced seizure in mouse at 30 mg/kg, ip after 0.5 hrs; type: functional, organism-based; design: dose 30 mg/kg; how it was run: as §4
Mus musculus [12] = assay: Anticonvulsant activity against subcutaneous pentylenetetrazole-induced seizure in mouse at 30 mg/kg, ip after 0.5 hrs; type: functional, organism-based; design: dose 30 mg/kg; how it was run: as §1
Mus musculus [13] = assay: Anticonvulsant activity against subcutaneous picrotoxin-induced seizure in mouse at 10 mg/kg, ip after 0.5 hrs; type: functional, organism-based; design: dose 10 mg/kg
Mus musculus [14] = assay: Acute neurotoxicity in mouse at 100 mg/kg, ip after 0.5 hrs by rotarod test; type: toxicity, organism-based; design: dose 100 mg/kg, route intraperitoneal; settings: in vivo; how it was run: as §2
Mus musculus [15] = assay: Acute neurotoxicity in mouse at 100 mg/kg, ip after 4 hrs by rotarod test; type: toxicity, organism-based; design: dose 100 mg/kg, route intraperitoneal; settings: in vivo; how it was run: as §2
Mus musculus [16] = assay: Anticonvulsant activity against maximal-electroshock-induced seizure in mouse at 30 mg/kg, ip after 0.5 hrs; type: functional, organism-based; design: dose 30 mg/kg; how it was run: as §3

SMILES	Activity (Mus musculus [1])	Activity (Mus musculus [2])	Activity (Mus musculus [3])	Activity (Mus musculus [4])	Activity (Mus musculus [5])	Activity (Mus musculus [6])	Activity (Mus musculus [7])	Activity (Mus musculus [8])	Activity (Mus musculus [9])	Activity (Mus musculus [10])	Activity (Mus musculus [11])	Activity (Mus musculus [12])	Activity (Mus musculus [13])	Activity (Mus musculus [14])	Activity (Mus musculus [15])	Activity (Mus musculus [16])
CCC1(C)CC(=O)NC1=O (centres undefined) [ETHOSUXIMIDE]	Active	Not Active	inactive	Not Active	inactive	–	–	–	–	–	–	–	–	–	–	–
Cc1cccc(C)c1NC(=O)CNCCCC(=O)Nc1cccc(Cl)c1C	–	Active	–	Not Active	–	Active	Active	Active	inactive	–	–	–	–	–	–	–
Cc1cccc(C)c1NC(=O)CNCCCC(=O)Nc1ccccc1	–	Active	–	Active	inactive	Active	–	Active	inactive	–	–	–	–	–	–	–
Cc1cccc(C)c1NC(=O)CNCCCC(=O)Nc1ccccc1Br	–	Active	–	Active	–	–	–	Active	inactive	Active	Active	–	–	–	–	–
Cc1cccc(C)c1NC(=O)CNCCCC(=O)N1CCN(c2cccc(C(F)(F)F)c2)CC1	–	Not Active	inactive	Not Active	–	–	Active	–	inactive	–	Active	–	–	–	–	–
Cc1cccc(C)c1NC(=O)CCCNCC(=O)Nc1c(C)cccc1C	–	Active	–	Not Active	–	–	–	Active	–	Active	–	Active	Active	–	–	–
CCC1(c2ccccc2)C(=O)NC(=O)NC1=O [PHENOBARBITAL]	–	–	–	Active	–	–	Active	Active	–	–	Active	Active	–	Active	–	–
Cc1cccc(C)c1NC(=O)CNCCCC(=O)N1CCCCC1	–	–	–	Active	inactive	Active	–	Active	inactive	–	–	–	–	Active	–	–
Cc1cccc(C)c1NC(=O)CNCCCC(=O)N(c1ccccc1)c1ccccc1	–	Active	Active	Not Active	Active	Active	–	–	inactive	–	–	–	–	–	–	–
Cc1cccc(C)c1NC(=O)CNCCCC(=O)N(C)C	–	Not Active	inactive	Active	–	Active	Active	–	inactive	–	–	–	–	–	–	–
Cc1cccc(NC(=O)CCCNCC(=O)Nc2c(C)cccc2C)c1	–	Active	inactive	Not Active	–	–	Active	–	inactive	–	Active	–	–	–	–	–
Cc1ccc(NC(=O)CCCNCC(=O)Nc2c(C)cccc2C)c(C)c1	–	Active	–	Active	–	Active	Active	Active	Active	–	–	–	–	–	–	–
Cc1cccc(C)c1NC(=O)CNCCCC(=O)O	–	Active	–	Not Active	–	–	Active	Active	inactive	–	Active	–	–	–	–	–
O=C1NC(=O)C(c2ccccc2)(c2ccccc2)N1 [PHENYTOIN]	–	–	–	–	inactive	–	–	–	inactive	–	–	–	–	Active	Active	Active
CCCCN(CCCC)C(=O)CCCNCC(=O)Nc1c(C)cccc1C	–	Active	–	Not Active	–	–	Active	Active	inactive	–	Active	–	–	–	–	–
Cc1cccc(C)c1NC(=O)CNCCCC(=O)N1CCC(C)CC1	–	–	inactive	–	–	Active	Active	–	inactive	–	–	–	–	Active	Active	–
